Test results: ChEMBL document CHEMBL4393654, “Discovery and Early Clinical Development of an Inhibitor of 5-Lipoxygenase Activating Protein (AZD5718) for Treatment of Coronary Artery Disease” (J Med Chem, 2019)
One block for each compound: values may come before it.

How the values were obtained:
[1] = Clearance in Beagle dog at 1 umol/kg, iv; format: ADME, Canis lupus familiaris; conditions: in vivo
[2] = Cardiotoxicity in conscious telemetered Beagle dog assessed as effect on left ventricular parameters at 0.5 to 30 mg/kg administered as single iv infusion for 2 hrs measured up to 48 hrs post dose by telemetry; format: toxicity, organism-based, Canis lupus familiaris; conditions: in vivo
Procedure, shortened: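 Conscious beagle dogs were given the compound by intravenous infusion. Infusion was set to reach a target plasma concentration 100-fold above the predicted free human Cmax at the therapeutic dose, and cardiovascular parameters were recorded.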

[3] = Cardiotoxicity in dog assessed as effect on histopathological changes measured up to 28 days during compound dosing; format: toxicity, Canis lupus familiaris; conditions: in vivo, 672 h
[4] = test system: Cytochrome P450; assay: Drug metabolism in human hepatocytes assessed as CYP450-mediated phase-2 glucuronidation/ketone reduction at 4 uM measured after 120 mins by LC-MS/MS analysis; format: ADME, cell-based, Hepatocyte; conditions: 2 h

clearance [1]: 2 mL/min/kg
Structure (SMILES): Cc1cc(-c2ccc(C(=O)[C@@H]3CCCC[C@H]3C(=O)Nc3cnn(C)c3C(=O)NOC(C)(C)C)cc2)[nH]n1

Structure (SMILES): Cc1cc(-c2ccc(C(=O)[C@@H]3CCCC[C@H]3C(=O)Nc3cnn4c3C(=O)NCC4)cc2)[nH]n1
Activity [2]: Non-Toxic | Activity [3]: Non-Toxic

Drug metabolism [4]: Metabolite_Detected
Structure (SMILES): Cc1cc(-c2ccc(C(=O)[C@@H]3CCCC[C@H]3C(=O)Nc3cnn(C)c3S(N)(=O)=O)cc2)[nH]n1
